Laboratory results: article PMC12808645 (Nature Communications, 2025)

What was measured:
[1] = molecular target: Nan only, Y177A; assay: [3H]-AP binding to Nan-only membranes, Y177A; set-up: species or system Halyomorpha halys
Procedure, shortened: (§1)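 Nan expressed in HEK293S GnTI- suspension cells (1–1.5 M/mL) by 3% (v/v) baculovirus, ~1 day at 37 °C then 48 h at 25 °C. Membranes were made by sonication and spun at 300 × g 10 min then 50,000 × g 2 h. Saturation binding used 60–100 µg membranes with [3H]-AP in pH 7.4 HEPES binding buffer (CaCl2, MgCl2, 0.0025% Tween-20), 3 h at room temperature. Samples were filtered on 0.1% PEI-treated filters, washed thrice with ice-cold buffer, and counted by scintillation. Nonspecific binding was set with 500-fold excess unlabeled AP.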

[2] = system: Nan only, Y172A; assay: [3H]-AP binding to Nan-only membranes, Y172A; set-up: species or system Halyomorpha halys; settings: NanY172A
Procedure, shortened: as §1

[3] = molecular target: Nan only, WT; assay: [3H]-AP binding to Nan-only membranes, WT; set-up: species or system Halyomorpha halys; settings: read-out: [3H]-AP binding Kd
Procedure, shortened: as §1

[4] = molecular target: stink bug Nan-Iav; set-up: species or system Halyomorpha halys; settings: read-out: [3H]-AP binding Kd
[5] = system: stink bug Nan-Iav; format: binding, Halyomorpha halys
[6] = system: Nan-IavW701A; assay: Whole-cell electrophysiology, Nan-IavW701A; format: cell-based, Halyomorpha halys; settings: 1 mM Ca2+
[7] = system: Nan-Iav(∆697-C); format: cell-based, Halyomorpha halys; settings: 1 mM Ca2+, Δ C-ter (Iav∆(697-986))
[8] = system: Drosophila Nan-Iav; settings: cited from earlier work
[9] = system: Nan-IavY325A; format: binding, Halyomorpha halys

SMILES: C[C@]1(COC(=O)C2CC2)[C@@H]2C[C@H](O)[C@@]3(C)Oc4cc(-c5cccnc5)oc(=O)c4[C@H](O)[C@@H]3[C@@]2(C)CC[C@@H]1OC(=O)C1CC1 [[^3H]-AP]
- [3H]-AP binding Kd [1]: lacks measurable binding
- higher [3H]-AP Kd compared to WT Nan [2]: 7.5 fold
- Kd [3]: 0.089 nM
- Kd [4]: 0.017 nM

SMILES: CC1=NNC(=O)N(/N=C/c2cccnc2)C1 [PM, pymetrozine]
- binding mode versus [3H]-AP [5]: competitive binding

SMILES: [Ca+2] [Ca^2+]
- % inhibition of inward current [6]: ~ 10%
- % inhibition of inward current [7]: ~ 10%

SMILES: NC(=O)c1cccnc1 [NAM, nicotinamide]
- EC50 [8]: 14000 nM
- NAM binding (in words) [9]: eliminated NAM binding
